ChEMBL document CHEMBL1148625, “3-(1,1-dioxo-2H-(1,2,4)-benzothiadiazin-3-yl)-4-hydroxy-2(1H)-quinolinones, potent inhibitors of hepatitis C virus RNA-dependent RNA polymerase” (J Med Chem, 2006)

Key:
Hepatitis C virus [1] = test: Protein binding in Huh7 cells using HCV 1b replicon by a replicon cell assay in presence of HSA; format: functional, organism-based, Hepacivirus hominis; conditions: genotype 1b, Huh-7
[2] = target: RNA-directed RNA polymerase (Hepacivirus hominis) (UniProt O39930); test: Inhibitory activity against HCV 3a NS5B RNA at 10 uM
[3] = Half life in Beagle dog at 0.8 mg/kg, iv or 4.0mg/kg, po; format: ADME, organism-based, Canis lupus familiaris; design: dose 0.8 mg/kg; conditions: in vivo
How it was run: (§1)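 Single-dose study, with separate intravenous and oral administrations at the listed mg/kg. Plasma concentrations were followed over time, and mean values were derived for Cmax, T1/2, clearance (mL/min/kg), Vdss (L/kg) and oral bioavailability (%).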

[4] = Volume of distribution in Sprague-Dawley rat at 1.3 mg/kg, iv or 3.4 mg/kg, po; format: ADME, organism-based; conditions: in vivo, read-out: Vdss
How it was run: (§2)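 Single intravenous or oral doses given to Sprague-Dawley rats. Values are reported as means: Cmax (ng/mL), half-life (min), plasma clearance (mL/min/kg), steady-state volume of distribution (L/kg) and oral bioavailability F (%).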

[5] = Volume of distribution in Beagle dog at 0.8 mg/kg, iv or 4.0 mg/kg, po; format: ADME, organism-based, Canis lupus familiaris; conditions: in vivo, read-out: Vdss; how it was run: as §1
Hepatitis C virus [6] = test: Protein binding in Huh7 cells using HCV 1b replicon by a replicon cell assay in presence of HSA and alpha-acid glycoprotein; format: functional, organism-based, Hepacivirus hominis; conditions: genotype 1b, Huh-7
[7] = Clearance in cynomolgus monkey at 0.8 mg/kg, iv or 4.0 mg/kg, po; format: ADME, organism-based, Macaca fascicularis; conditions: in vivo; how it was run: as §1
[8] = Cmax in Sprague-Dawley rat at 1.3 mg/kg, iv or 3.4 mg/kg, po; format: ADME, organism-based; conditions: in vivo; how it was run: as §2
[9] = target: T1, Nuclear receptor subfamily 1 group I member 2 (Homo sapiens, UniProt O75469); test: Effect on PXR activity
T1 sequence (O75469 whole entry): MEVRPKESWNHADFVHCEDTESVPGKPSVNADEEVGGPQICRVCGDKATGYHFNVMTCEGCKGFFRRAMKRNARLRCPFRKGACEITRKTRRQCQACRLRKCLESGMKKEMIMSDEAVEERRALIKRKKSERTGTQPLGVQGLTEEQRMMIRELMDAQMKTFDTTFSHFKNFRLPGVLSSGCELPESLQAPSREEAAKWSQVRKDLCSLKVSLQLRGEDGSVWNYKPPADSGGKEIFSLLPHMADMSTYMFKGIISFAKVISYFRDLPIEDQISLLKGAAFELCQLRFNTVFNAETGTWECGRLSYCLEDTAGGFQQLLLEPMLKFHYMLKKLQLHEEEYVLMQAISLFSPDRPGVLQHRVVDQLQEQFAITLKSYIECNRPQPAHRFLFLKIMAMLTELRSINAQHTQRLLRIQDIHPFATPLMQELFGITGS

[10] = Volume of distribution in cynomolgus monkey at 0.8 mg/kg, iv or 4.0 mg/kg, po; format: ADME, organism-based, Macaca fascicularis; conditions: in vivo, read-out: Vdss; how it was run: as §1
[11] = target: RNA-directed RNA polymerase (Hepacivirus hominis) (UniProt O39930); test: Inhibition of HCV RNA replication in Huh7 cells; format: functional, cell-based; conditions: Huh-7
How it was run: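 Huh-7 subgenomic replicon cells were seeded at 3 × 10³/well in DMEM with 10% FCS, 1% NEAA and 1 mg/mL G418, and allowed 4 h to attach. Eleven 2.5-fold DMSO dilutions were added (final 10,000 to 1.0 nM) and cells incubated 40 h. Neo RNA was measured by TaqMan RT-PCR, normalised to cyclophilin against DMSO controls; n = 8 wells per dilution.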

Cytochrome P450 2C9 = Cytochrome P450 2C9 (Homo sapiens, UniProt P11712); test: Inhibition of CYP2C9 isozyme; format: ADME
Hepatitis C virus [12] = test: Protein binding in Huh7 cells using HCV 1b replicon by a replicon cell assay; format: functional, organism-based, Hepacivirus hominis; conditions: genotype 1b, Huh-7
How it was run: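 Replicon assay in Huh-7 cells run with α-acid glycoprotein, human serum albumin, or both added to the medium, to assess the effect of plasma protein binding on cellular activity.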

[13] = target: RNA-directed RNA polymerase (Hepacivirus hominis, UniProt O39930); test: Inhibitory activity against HCV delta 21 NS5B RNA polymerase by SPA assay; design: species or system Hepatitis C virus subtype 1b
[14] = Clearance in Sprague-Dawley rat at 1.3 mg/kg, iv or 3.4 mg/kg, po; format: ADME, organism-based; conditions: in vivo; how it was run: as §2
Genome polyprotein = Genome polyprotein (GB virus-B, UniProt Q69422); test: Inhibitory activity against virus GBV-B polymerase
Chain of Genome polyprotein (Q69422 2275-2864 limits assumed): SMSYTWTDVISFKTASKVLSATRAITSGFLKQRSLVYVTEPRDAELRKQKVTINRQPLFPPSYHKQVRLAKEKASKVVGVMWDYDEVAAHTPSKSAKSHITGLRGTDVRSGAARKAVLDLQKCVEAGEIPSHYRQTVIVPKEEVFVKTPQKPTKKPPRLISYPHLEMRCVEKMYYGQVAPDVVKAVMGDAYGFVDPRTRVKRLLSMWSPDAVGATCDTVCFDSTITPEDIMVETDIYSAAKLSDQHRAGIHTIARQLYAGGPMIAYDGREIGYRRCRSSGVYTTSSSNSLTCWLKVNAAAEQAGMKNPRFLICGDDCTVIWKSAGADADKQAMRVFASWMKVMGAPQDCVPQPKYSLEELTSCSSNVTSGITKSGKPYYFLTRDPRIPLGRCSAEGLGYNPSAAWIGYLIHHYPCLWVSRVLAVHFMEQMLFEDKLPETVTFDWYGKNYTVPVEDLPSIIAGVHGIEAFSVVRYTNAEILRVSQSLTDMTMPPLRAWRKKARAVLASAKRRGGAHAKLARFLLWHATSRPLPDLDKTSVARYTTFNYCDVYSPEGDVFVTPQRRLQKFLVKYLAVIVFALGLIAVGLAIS

Chain of RNA-directed RNA polymerase (Hepacivirus hominis) (O39930 1-591): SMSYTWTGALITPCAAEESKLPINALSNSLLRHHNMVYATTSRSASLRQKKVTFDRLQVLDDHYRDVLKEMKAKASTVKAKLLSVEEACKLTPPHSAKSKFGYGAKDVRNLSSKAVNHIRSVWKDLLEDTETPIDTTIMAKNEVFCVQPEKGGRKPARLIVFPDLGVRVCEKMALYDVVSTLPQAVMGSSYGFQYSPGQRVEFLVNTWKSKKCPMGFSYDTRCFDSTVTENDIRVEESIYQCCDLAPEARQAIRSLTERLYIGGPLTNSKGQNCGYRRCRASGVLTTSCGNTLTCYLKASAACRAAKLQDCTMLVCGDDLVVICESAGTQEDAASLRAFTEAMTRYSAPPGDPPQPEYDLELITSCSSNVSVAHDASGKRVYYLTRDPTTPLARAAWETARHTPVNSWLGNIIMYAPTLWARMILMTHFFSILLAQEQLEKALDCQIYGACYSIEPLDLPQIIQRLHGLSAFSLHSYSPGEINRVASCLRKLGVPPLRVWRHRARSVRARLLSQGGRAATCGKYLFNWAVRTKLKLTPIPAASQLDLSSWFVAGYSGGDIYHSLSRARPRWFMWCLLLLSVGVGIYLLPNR
Chain of RNA-directed RNA polymerase (O39930 whole entry): as the sequence (O39930 1-591) above
Chain of Cytochrome P450 2C9 (P11712 whole entry): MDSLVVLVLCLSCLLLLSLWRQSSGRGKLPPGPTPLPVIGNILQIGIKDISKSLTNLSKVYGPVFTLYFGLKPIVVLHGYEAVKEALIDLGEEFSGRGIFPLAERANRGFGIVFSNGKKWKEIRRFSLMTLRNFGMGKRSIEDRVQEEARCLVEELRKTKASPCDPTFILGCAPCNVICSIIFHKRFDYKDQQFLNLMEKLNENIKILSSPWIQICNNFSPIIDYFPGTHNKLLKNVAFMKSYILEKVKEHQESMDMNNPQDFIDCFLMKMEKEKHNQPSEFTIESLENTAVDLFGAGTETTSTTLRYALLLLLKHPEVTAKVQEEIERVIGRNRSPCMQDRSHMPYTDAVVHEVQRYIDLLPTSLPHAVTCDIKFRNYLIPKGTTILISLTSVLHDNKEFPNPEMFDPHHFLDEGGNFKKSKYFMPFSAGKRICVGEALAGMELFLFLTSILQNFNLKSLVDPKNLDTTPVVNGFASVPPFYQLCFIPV

EC50 (Hepatitis C virus [1]): 13000 nM | inhibition [2]: 60% | half-life [3]: 1.72 h | Vd [4]: 0.36 L/kg | Vd [5]: 0.15 L/kg | EC50 (Hepatitis C virus [6]): > 20000 nM | clearance [7]: 0.76 mL/min/kg | Cmax [8]: 4140 ng/mL | EC50 [9]: 5300 nM | Vd [10]: 0.11 L/kg | EC90 [11]: 207 nM | IC50 (Cytochrome P450 2C9): 1000 nM | EC50 (Hepatitis C virus [12]): 38 nM | IC50 [13]: 10 nM | clearance [14]: 1.4 mL/min/kg | IC50 (Genome polyprotein): > 50000 nM
Compound: O=c1c(C2=Nc3ccccc3S(=O)(=O)N2)c(O)c2cc(F)ccc2n1CCC1CC1
